In PubChem BioAssay AID504513 (The Scripps Research Institute Molecular Screening Center, 2011) one finds inhibition data, which are given here for 7 compounds.

Activity calls are given as the source filed them.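 The calls were made as follows: active = PAFAH2 inhibition at least 50% at 0.2 µM with under 50% on each related off-target enzyme; inactive = the rest, including PAFAH2 hits that also hit off-targets.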

What all share (experiment): PAFAH2 inhibition and serine hydrolase selectivity, late-stage follow-up, cell lysate, fluorescence, gel-based ABPP, BW5147 T-cell proteome, powder samples (AID 504513);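 also: 0% = DMSO-only band intensity and 100% = blank gel background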
The test system of experiment [1] is ABHD11. The following applies: BW5147 mouse T-cell proteome, FP-Rh gel ABPP, stronger effect = higher value. Put shortly:
(§1)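 assay system = mouse BW5147 T-cell soluble lysate | amount = 1 mg/mL soluble protein | schedule = compound pretreatment 30 min, then 30 min probe labelling at 25 °C | measured by = in-gel fluorescence of probe-labelled bands, integrated optical density | evaluation = percent band labelling lost versus DMSO control | control set = DMSO-only sample as high, blank gel area as low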

For experiment [2], the system named is LYPLA1. The settings on record: BW5147 mouse T-cell proteome, FP-Rh gel ABPP, stronger effect = higher value. Put shortly: as §1
Experiment [3] relates to APEH. The settings on record: BW5147 mouse T-cell proteome, FP-Rh gel ABPP, stronger effect = higher value. The method in brief: as §1
Experiment [4] deals with Platelet-activating factor acetylhydrolase 2, cytoplasmic (Mus musculus) (UniProt Q8VDG7). The settings on record: FP-Rh gel ABPP, stronger effect = higher value. The method in brief: as §1
The subject of experiment [5] is ESD. The settings on record: BW5147 mouse T-cell proteome, FP-Rh gel ABPP, stronger effect = higher value. The method in brief: as §1

Chain of Platelet-activating factor acetylhydrolase 2, cytoplasmic (Mus musculus) (Q8VDG7 whole entry, looked up): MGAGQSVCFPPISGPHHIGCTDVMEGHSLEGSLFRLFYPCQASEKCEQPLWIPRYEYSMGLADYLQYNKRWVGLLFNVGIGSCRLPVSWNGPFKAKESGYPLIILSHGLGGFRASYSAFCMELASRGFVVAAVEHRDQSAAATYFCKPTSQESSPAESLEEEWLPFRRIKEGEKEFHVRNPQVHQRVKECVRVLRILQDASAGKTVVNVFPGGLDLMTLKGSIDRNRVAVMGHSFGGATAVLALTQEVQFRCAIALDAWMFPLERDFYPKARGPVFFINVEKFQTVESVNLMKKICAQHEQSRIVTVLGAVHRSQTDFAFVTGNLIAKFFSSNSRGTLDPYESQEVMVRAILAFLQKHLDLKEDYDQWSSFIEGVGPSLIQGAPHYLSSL

As usually defined, the inhibition is the share of the control response that was lost under treatment. Regarding `O=C(N1CCCCC1)n1ccnn1`, the inhibition in experiment [1] (at 1 µM) was 50% (inactive); in experiment [1] (inhibition, at 0.02 µM), 0%; in experiment [1] (inhibition, at 0.2 µM), 0%; in experiment [2] (at 1 µM), 0% (inactive); in experiment [2] (inhibition, at 0.02 µM), 0%; in experiment [2] (inhibition, at 0.2 µM), 0%. Besides, the inhibition in experiment [3] (at 1 µM) was 0% (inactive); in experiment [3] (inhibition, at 0.02 µM), 0%; in experiment [3] (inhibition, at 0.2 µM), 0%; in experiment [4] (PAFAH2, at 1 µM), 50% (inactive); in experiment [4] (PAFAH2, inhibition, at 0.02 µM), 0%; in experiment [4] (PAFAH2, inhibition, at 0.2 µM) it was 0%. The inhibition in experiment [5] (at 1 µM) was 0% (inactive); in experiment [5] (inhibition, at 0.02 µM) it was 0%; in experiment [5] (inhibition, at 0.2 µM) it was 0%.
Take `O=C(N1CCOCC1)n1ncc(-c2ccccc2)n1`: the inhibition in experiment [1] (at 1 µM) was 100%; in experiment [1] (inhibition, at 0.02 µM), 50%; in experiment [1] (inhibition, at 0.2 µM), 100%; in experiment [2] (at 1 µM), 0% (inactive); in experiment [2] (inhibition, at 0.02 µM), 0%; in experiment [2] (inhibition, at 0.2 µM), 0%. In addition, the inhibition is 50% (inactive) in experiment [3] (at 1 µM); 0% in experiment [3] (inhibition, at 0.02 µM); 25% in experiment [3] (inhibition, at 0.2 µM); 75% in experiment [4] (PAFAH2, at 1 µM); 25% in experiment [4] (PAFAH2, inhibition, at 0.02 µM); 50% in experiment [4] (PAFAH2, inhibition, at 0.2 µM). Also, the inhibition in experiment [5] (at 1 µM) is 0% (inactive); in experiment [5] (inhibition, at 0.02 µM) it was 0%; in experiment [5] (inhibition, at 0.2 µM) it was 0%.
With `O=C(N1CCCC1)n1ncc(-c2ccc(OC(F)(F)F)cc2)n1`, the inhibition is 50% in experiment [1] (at 1 µM); 0% in experiment [1] (inhibition, at 0.02 µM); 50% in experiment [1] (inhibition, at 0.2 µM); 0% (inactive) in experiment [2] (at 1 µM); 0% in experiment [2] (inhibition, at 0.02 µM); 0% in experiment [2] (inhibition, at 0.2 µM). Also, the inhibition in experiment [3] (at 1 µM) was 100%; in experiment [3] (inhibition, at 0.02 µM), 0%; in experiment [3] (inhibition, at 0.2 µM) it was 100%; in experiment [4] (PAFAH2, at 1 µM), 100%; in experiment [4] (PAFAH2, inhibition, at 0.02 µM), 25%; in experiment [4] (PAFAH2, inhibition, at 0.2 µM), 100%. For the same compound, the inhibition in experiment [5] (at 1 µM) is 0% (inactive); in experiment [5] (inhibition, at 0.02 µM) it was 0%; in experiment [5] (inhibition, at 0.2 µM), 0%.
Consider `CN(C(=O)n1ccnn1)c1ccccc1`, for which the inhibition in experiment [1] (at 1 µM) is 100% (inactive); in experiment [1] (inhibition, at 0.02 µM) it was 0%; in experiment [1] (inhibition, at 0.2 µM) it was 0%; in experiment [2] (at 1 µM) it was 0% (inactive); in experiment [2] (inhibition, at 0.02 µM) it was 0%; in experiment [2] (inhibition, at 0.2 µM), 0%. Further, the inhibition in experiment [3] (at 1 µM) was 0% (inactive); in experiment [3] (inhibition, at 0.02 µM) it was 0%; in experiment [3] (inhibition, at 0.2 µM), 0%; in experiment [4] (PAFAH2, at 1 µM) it was 0% (inactive); in experiment [4] (PAFAH2, inhibition, at 0.02 µM), 0%; in experiment [4] (PAFAH2, inhibition, at 0.2 µM), 0%. Moreover, the inhibition in experiment [5] (at 1 µM) is 0% (inactive); in experiment [5] (inhibition, at 0.02 µM), 0%; in experiment [5] (inhibition, at 0.2 µM) it was 0%.
Consider `O=C(N1CCCC1)n1ncc(-c2ccccc2)n1`, for which the inhibition is 100% in experiment [1] (at 1 µM); 0% in experiment [1] (inhibition, at 0.02 µM); 100% in experiment [1] (inhibition, at 0.2 µM); 0% (inactive) in experiment [2] (at 1 µM); 0% in experiment [2] (inhibition, at 0.02 µM); 0% in experiment [2] (inhibition, at 0.2 µM). Moreover, the inhibition in experiment [3] (at 1 µM) is 100%; in experiment [3] (inhibition, at 0.02 µM), 0%; in experiment [3] (inhibition, at 0.2 µM), 100%; in experiment [4] (PAFAH2, at 1 µM) it was 100%; in experiment [4] (PAFAH2, inhibition, at 0.02 µM), 75%; in experiment [4] (PAFAH2, inhibition, at 0.2 µM), 100%. Further, the inhibition in experiment [5] (at 1 µM) was 0% (inactive); in experiment [5] (inhibition, at 0.02 µM) it was 0%; in experiment [5] (inhibition, at 0.2 µM), 0%.
As for `O=C(N1CCOCC1)n1ncc(-c2ccc(OC(F)(F)F)cc2)n1`, the inhibition in experiment [1] (at 1 µM) is 100%; in experiment [1] (inhibition, at 0.02 µM), 25%; in experiment [1] (inhibition, at 0.2 µM), 100%; in experiment [2] (at 1 µM), 0% (inactive); in experiment [2] (inhibition, at 0.02 µM), 0%; in experiment [2] (inhibition, at 0.2 µM) it was 0%. Further, the inhibition in experiment [3] (at 1 µM) was 0% (inactive); in experiment [3] (inhibition, at 0.02 µM) it was 0%; in experiment [3] (inhibition, at 0.2 µM), 0%; in experiment [4] (PAFAH2, at 1 µM), 50%; in experiment [4] (PAFAH2, inhibition, at 0.02 µM) it was 0%; in experiment [4] (PAFAH2, inhibition, at 0.2 µM), 50%. Moreover, the inhibition is 0% (inactive) in experiment [5] (at 1 µM); 0% in experiment [5] (inhibition, at 0.02 µM); 0% in experiment [5] (inhibition, at 0.2 µM).
Turning to `O=C(N1CCOCC1)n1ncc(-c2cc(F)cc(F)c2)n1`, the inhibition was 100% in experiment [1] (at 1 µM); 50% in experiment [1] (inhibition, at 0.02 µM); 100% in experiment [1] (inhibition, at 0.2 µM); 0% (inactive) in experiment [2] (at 1 µM); 0% in experiment [2] (inhibition, at 0.02 µM); 0% in experiment [2] (inhibition, at 0.2 µM). The inhibition was 100% in experiment [3] (at 1 µM); 0% in experiment [3] (inhibition, at 0.02 µM); 100% in experiment [3] (inhibition, at 0.2 µM); 100% in experiment [4] (PAFAH2, at 1 µM); 0% in experiment [4] (PAFAH2, inhibition, at 0.02 µM); 100% in experiment [4] (PAFAH2, inhibition, at 0.2 µM). Also, the inhibition is 50% (inactive) in experiment [5] (at 1 µM); 0% in experiment [5] (inhibition, at 0.02 µM); 25% in experiment [5] (inhibition, at 0.2 µM).
